Results published in ChEMBL document CHEMBL5543124, “Lead Compound Development of SRC-3 Inhibitors with Improved Pharmacokinetic Properties and Anticancer Efficacy” (J Med Chem, 2024).
Calls of active or inactive are those of the source. The rule behind the calls is not given here.

How the values were obtained:
[1] = Oral bioavailability in CD-1 mouse at 10 mg/kg administration measured upto 48 hrs by LC-MS/MS analysis; type: ADME, organism-based; conditions: in vivo
[2] = AUC (0 to t) in CD-1 mouse at 10 mg/kg,po administration measured upto 48 hrs by LC-MS/MS analysis; type: ADME, organism-based; conditions: in vivo
Method in brief: (§1)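 Oral gavage in ICR male mice (n = 3); dosing solution 1 mg/mL in 20% DMSO, 16% PEG, 4% dextrose in PBS. Tail-vein blood (10 μL) taken at 15, 30 min and 1, 2, 4, 8, 24, 48 h. Plasma quantified by LC-MS/MS against a 0.5–1000 ng/mL calibration; parameters from a non-compartmental extravascular model.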

Prostate cancer organoid = assay: Antitumor activity against patient derived Prostate cancer PDX organoid assessed as reduction in organoid formation measured after 2 weeks; type: functional, tissue-based; conditions: Homo sapiens
Method in brief: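 Single cells from prostate cancer PDX tumors (collagenase I/III digest); 20000 cells embedded in collagen gel and cultured overnight, then treated or vehicle for 14 days with at least 5 wells per dose. Organoids imaged and counted on day 14; groups compared by Student t test.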

[3] = Clearance in CD-1 mouse at 1 mg/kg,iv administration measured upto 48 hrs by LC-MS/MS analysis; type: ADME, organism-based; conditions: in vivo
Method in brief: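 Single intravenous bolus in ICR male mice (n = 3, 6 weeks); dosing solution 0.5 mg/mL in 20% DMSO, 16% PEG, 4% dextrose in PBS. Tail-vein blood (10 μL) taken at 2, 5, 15, 30 min and 1, 2, 4, 8, 24, 48 h. Plasma quantified by LC-MS/MS against a 0.5–1000 ng/mL calibration; parameters from non-compartmental analysis.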

[4] = molecular target: T1, Prostaglandin G/H synthase 2 (Homo sapiens, UniProt P35354); assay: Inhibition of COX2 (unknown origin); type: toxicity
T1 sequence (P35354 whole entry): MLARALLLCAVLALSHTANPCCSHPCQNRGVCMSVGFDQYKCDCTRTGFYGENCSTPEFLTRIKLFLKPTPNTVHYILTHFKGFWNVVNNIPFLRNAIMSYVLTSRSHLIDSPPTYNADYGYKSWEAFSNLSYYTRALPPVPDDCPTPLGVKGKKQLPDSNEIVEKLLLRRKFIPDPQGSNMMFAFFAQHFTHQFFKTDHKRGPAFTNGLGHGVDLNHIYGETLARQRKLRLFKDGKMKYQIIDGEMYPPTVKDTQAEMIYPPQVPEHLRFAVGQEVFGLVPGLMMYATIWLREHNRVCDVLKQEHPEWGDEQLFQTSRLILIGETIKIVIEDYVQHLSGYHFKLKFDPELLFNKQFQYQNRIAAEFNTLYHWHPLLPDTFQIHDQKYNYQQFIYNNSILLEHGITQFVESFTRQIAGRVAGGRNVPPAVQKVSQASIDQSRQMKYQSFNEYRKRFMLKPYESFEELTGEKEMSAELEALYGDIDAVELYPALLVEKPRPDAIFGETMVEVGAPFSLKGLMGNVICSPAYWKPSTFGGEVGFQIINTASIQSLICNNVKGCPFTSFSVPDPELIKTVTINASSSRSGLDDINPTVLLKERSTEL
Method in brief: (§2)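 Tested in a commercial off-target safety screening panel of 78 targets. Values reported as RC50, taken as IC50 except for agonist mode, where RC50 is EC50.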

MDA-MB-468 [5] = assay: Cytotoxicity against human MDA-MB-468 cells assessed as inhibition of cell growth incubated for 72 hrs by MTT assay; type: functional, cell-based; conditions: MDA-MB-468, 72 h
Method in brief: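 Cells seeded and grown to 70–80% confluence, then exposed for 72 h to a titration series (0.2–1000 nM). Viability read by MTT relative to untreated cells, with 6 replicates per concentration. IC50 fitted with a Hill-slope model.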

[6] = Drug concentration in CD-1 mouse plasma at 37.7 micromol/kg,ip administration measured after 22 hrs by LC-MS/MS analysis; type: ADME, cell-free; conditions: dose 37.7 µmol/kg
Method in brief: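 Female CD-1 mice (n = 3) dosed ip at 37.7 μmol/kg. Blood (20 μL) taken at 0.25, 5 and 22 h, processed to plasma, and drug quantified by LC-MS/MS.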

[7] = Half life in CD-1 mouse at 10 mg/kg,po administration measured upto 48 hrs by LC-MS/MS analysis; type: ADME, organism-based; conditions: in vivo; method in brief: as §1
[8] = Toxicity in SCID mouse orthotopically xenografted with human Panc-1-Luc cells assessed as change in body weight at 10 mg/kg,ip administration once daily for 63 days; type: organism-based; conditions: in vivo, 1512 h, time 63 day
Method in brief: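 Male SCID mice (8 weeks) received orthotopic pancreatic implants of Panc-1-Luc cells (0.5×10^6 per mouse). Mice randomized by luciferase imaging (n=5 per group). From day 8, dosed 10 mg/kg i.p. or solvent vehicle once daily. Body weight recorded weekly; mice euthanized at day 63.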

MDA-PCa-118b = assay: Antitumor activity against patient derived MDA-PCa-118b cells xenografted in SCID mouse assessed as reduction in bone damage at 10 mg/kg,ip administration measured after 4 weeks by X-ray imaging analysis; type: functional, organism-based; conditions: Homo sapiens
Method in brief: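 AR-PDX 118b cells (1×10^5) injected via intra-femoral artery in male SCID mice (8–9 weeks). After 2 weeks, 10 mg/kg/day ip or vehicle for 4 weeks (n = 9/group). X-ray imaging every two weeks. At the end, femurs CT-scanned (5 per group) with 3D-reconstruction tumor size, and H&E histology used for tumor/femur area ratio.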

[9] = Tmax in CD-1 mouse at 1 mg/kg,iv administration measured upto 48 hrs by LC-MS/MS analysis; type: ADME, organism-based; conditions: in vivo
Method in brief: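 Male ICR mice (n=3, 6 weeks) given 1 mg/kg i.v. from a 0.5 mg/mL solution in 20% DMSO/16% PEG/4% dextrose in PBS. Tail-vein blood (10 μL) drawn at 2, 5, 15 and 30 min and at 1, 2, 4, 8, 24 and 48 h. Plasma quantified by LC-MS/MS against 0.5–1000 ng/mL calibration standards with QC samples. Parameters from non-compartmental analysis.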

MDA-MB-468 [10] = assay: Cytotoxicity against human MDA-MB-468 cells assessed as inhibition of cell growth preincubated for 3 to 6 hrs followed by compound washout and incubated for 72 hrs by MTT assay; type: functional, cell-based; conditions: time 3-6 hrs
Method in brief: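 MDA-MB-468 cells (RPMI 1640, 5% FBS) exposed to compound for varying durations, washed with PBS, then kept in culture to a total of 72 h. Viability read by MTT; EC50 and EC90 determined at each exposure time.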

[11] = molecular target: 5-hydroxytryptamine receptor 2B (Homo sapiens, UniProt P41595); assay: Antagonist activity at HTR2B (unknown origin) by calcium flux assay; type: toxicity; method in brief: as §2
5-hydroxytryptamine receptor 2B, sequence (P41595 whole entry): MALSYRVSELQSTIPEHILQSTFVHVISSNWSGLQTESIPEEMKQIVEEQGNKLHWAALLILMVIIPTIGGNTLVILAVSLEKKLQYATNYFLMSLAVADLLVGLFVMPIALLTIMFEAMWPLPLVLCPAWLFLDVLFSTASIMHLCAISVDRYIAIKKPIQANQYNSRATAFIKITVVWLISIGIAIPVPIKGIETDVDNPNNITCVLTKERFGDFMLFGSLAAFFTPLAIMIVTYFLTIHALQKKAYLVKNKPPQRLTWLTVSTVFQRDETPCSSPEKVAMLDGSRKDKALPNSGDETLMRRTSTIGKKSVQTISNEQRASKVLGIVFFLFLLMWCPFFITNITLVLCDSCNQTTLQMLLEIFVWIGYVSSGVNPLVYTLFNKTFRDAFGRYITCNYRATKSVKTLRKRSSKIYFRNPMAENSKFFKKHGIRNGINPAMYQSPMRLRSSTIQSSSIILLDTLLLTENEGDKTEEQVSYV

PANC-1 = assay: Cytotoxicity against SiRNA mediated SRC-3.1 knockdown human PANC-1 cells assessed as inhibition of cell growth incubated for 72 hrs by MTT assay; type: functional, cell-based; conditions: PANC-1, 72 h
Method in brief: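 PANC-1 cells with stable lentiviral shRNA knockdown of SRC-3 or control shRNA; SRC-3 levels checked by western blot. Cells treated with a dose series for 72 h and viability read by MTT.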

[12] = Stability in CD-1 mouse plasma at 37.7 micromol/kg,ip administration measured after 22 hrs by LC-MS/MS analysis; type: ADME, cell-free; conditions: at 37.7 µmol/kg
Method in brief: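 Female CD-1 mice (n=3) dosed i.p. at 37.7 μmol/kg (equimolar across compounds). Blood (20 μL) drawn at 0.25, 5 and 22 h and processed to plasma. Drug levels quantified by LC-MS/MS.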

F [1]: 24.6%
AUCt [2]: 1719 ng·h/mL
clearance [3]: 22 mL/min/kg
concentration at 22 h [6]: 47 nM
t1/2 [7]: 14.3 h
Tmax [9]: 1.98 min
Stability [12]: Stable
Compound: C/C(=N\N=c1/[nH]c2cc(F)c(F)cc2n1C)c1ccc(F)cn1
Activity (Prostate cancer organoid): Active
IC50 [4]: 3 µM
IC50 (MDA-MB-468 [5]): 0.015 µM
Activity [8]: Non-Toxic
Activity (MDA-PCa-118b): Active
Activity (MDA-MB-468 [10]): Active
IC50 [11]: 4.1 µM
IC50 (PANC-1): 0.147 µM
